Reference: article PMC7781011 (Journal of Inflammation Research, 2020)

Assays:
rat COX-1 = target: T1, rat COX-1 (Rattus norvegicus, UniProt Q63921); experiment: Cell-free fluorometric COX-1 assay; type: biochemical
T1 sequence (Q63921 27-602): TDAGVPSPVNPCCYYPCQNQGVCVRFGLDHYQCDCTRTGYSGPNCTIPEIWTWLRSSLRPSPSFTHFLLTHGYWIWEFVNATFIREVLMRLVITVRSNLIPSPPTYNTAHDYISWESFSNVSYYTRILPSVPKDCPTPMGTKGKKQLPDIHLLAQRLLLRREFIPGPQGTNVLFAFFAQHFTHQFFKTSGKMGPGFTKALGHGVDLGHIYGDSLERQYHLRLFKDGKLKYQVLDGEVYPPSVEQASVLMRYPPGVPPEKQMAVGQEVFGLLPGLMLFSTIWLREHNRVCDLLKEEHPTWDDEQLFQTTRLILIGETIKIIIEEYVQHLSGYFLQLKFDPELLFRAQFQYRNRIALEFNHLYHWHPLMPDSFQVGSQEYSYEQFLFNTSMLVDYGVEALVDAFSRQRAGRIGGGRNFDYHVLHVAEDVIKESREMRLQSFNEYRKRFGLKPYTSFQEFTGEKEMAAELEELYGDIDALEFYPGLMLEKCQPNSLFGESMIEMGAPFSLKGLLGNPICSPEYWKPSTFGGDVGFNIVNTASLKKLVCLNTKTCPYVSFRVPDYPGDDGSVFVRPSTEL

human COX-2 [1] = target: T2, human COX-2 (Homo sapiens, UniProt P35354); experiment: Cell-free fluorometric COX-2 assay; type: biochemical; details: up to the tested range of 1 mM
T2 sequence (P35354 18-604): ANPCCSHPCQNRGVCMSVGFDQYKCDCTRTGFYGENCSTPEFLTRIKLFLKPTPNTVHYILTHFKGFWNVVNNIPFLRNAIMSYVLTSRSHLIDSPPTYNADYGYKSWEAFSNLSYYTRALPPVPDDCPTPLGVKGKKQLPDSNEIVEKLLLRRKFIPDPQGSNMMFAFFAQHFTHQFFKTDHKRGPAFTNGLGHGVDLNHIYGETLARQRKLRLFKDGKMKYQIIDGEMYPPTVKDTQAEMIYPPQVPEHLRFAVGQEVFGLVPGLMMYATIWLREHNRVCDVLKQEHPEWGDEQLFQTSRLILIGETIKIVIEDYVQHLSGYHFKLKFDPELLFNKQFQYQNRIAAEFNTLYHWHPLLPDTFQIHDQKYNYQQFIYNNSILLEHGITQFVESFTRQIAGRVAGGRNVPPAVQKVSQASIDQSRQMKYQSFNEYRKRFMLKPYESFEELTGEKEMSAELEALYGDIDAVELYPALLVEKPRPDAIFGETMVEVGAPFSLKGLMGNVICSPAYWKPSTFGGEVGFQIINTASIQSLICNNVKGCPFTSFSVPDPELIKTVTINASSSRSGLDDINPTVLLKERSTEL

rat COX-2 = target: T3, rat COX-2 (Rattus norvegicus, UniProt P35355); experiment: Cell-free fluorometric COX-2 assay; type: biochemical
T3 sequence (P35355 18-604): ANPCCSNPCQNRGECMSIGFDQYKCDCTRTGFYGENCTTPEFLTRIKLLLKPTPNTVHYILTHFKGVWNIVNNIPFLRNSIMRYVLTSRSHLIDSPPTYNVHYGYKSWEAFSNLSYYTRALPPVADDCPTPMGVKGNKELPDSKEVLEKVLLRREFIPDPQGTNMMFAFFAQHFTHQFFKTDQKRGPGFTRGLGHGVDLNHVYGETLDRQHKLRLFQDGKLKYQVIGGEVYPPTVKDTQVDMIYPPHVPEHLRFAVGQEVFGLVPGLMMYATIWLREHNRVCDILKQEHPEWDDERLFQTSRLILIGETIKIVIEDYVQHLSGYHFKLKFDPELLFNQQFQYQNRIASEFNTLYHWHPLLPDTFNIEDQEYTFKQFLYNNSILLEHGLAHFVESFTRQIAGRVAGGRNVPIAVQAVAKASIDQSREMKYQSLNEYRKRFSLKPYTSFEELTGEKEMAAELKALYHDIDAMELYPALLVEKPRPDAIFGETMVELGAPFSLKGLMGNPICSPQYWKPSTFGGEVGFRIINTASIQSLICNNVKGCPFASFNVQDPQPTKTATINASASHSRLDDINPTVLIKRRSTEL

human COX-2 [2] = target: T2, human COX-2; experiment: Binding assay using isothermal titration calorimetry
In short: (§1)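 Serial injections of test compound (up to 1 mM) into enzyme-containing cell at 1 mM protein, both dissolved in PBS and degassed before use. Titration continued until heat signal approached zero at saturation. Isotherm fitted to obtain dissociation constant KD.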

human COX-1 = human COX-1 (Homo sapiens, UniProt P23219); experiment: as above
In short: as §1

[3] = test system: CD68-positive inflammatory cell infiltration and TNF-α expression in paw tissue; experiment: Immunofluorescence and immunoblot analysis of carrageenan-injected paw tissue; type: in vivo; details: rat, 400 ppm, compared to the untreated control
In short: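 Paw tissue: 4-µm FFPE sections, citrate pH 6.0 epitope retrieval (99°C, 30 min). Blocked with serum/BSA 40 min. Alexa700-CD68 (1:50) and TNF-α (1:100) overnight at 4°C, Alexa488 secondary for TNF-α. Confocal imaging, stained cells counted by image analysis. Immunoblot: 20 µg protein, 12% SDS-PAGE, PVDF. CD68 and TNF-α (1:100), HRP secondary, ECL, β-actin loading control.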

[4] = cell-free, rat, up to the tested range of 1 mM

Chain of human COX-1 (P23219 24-599): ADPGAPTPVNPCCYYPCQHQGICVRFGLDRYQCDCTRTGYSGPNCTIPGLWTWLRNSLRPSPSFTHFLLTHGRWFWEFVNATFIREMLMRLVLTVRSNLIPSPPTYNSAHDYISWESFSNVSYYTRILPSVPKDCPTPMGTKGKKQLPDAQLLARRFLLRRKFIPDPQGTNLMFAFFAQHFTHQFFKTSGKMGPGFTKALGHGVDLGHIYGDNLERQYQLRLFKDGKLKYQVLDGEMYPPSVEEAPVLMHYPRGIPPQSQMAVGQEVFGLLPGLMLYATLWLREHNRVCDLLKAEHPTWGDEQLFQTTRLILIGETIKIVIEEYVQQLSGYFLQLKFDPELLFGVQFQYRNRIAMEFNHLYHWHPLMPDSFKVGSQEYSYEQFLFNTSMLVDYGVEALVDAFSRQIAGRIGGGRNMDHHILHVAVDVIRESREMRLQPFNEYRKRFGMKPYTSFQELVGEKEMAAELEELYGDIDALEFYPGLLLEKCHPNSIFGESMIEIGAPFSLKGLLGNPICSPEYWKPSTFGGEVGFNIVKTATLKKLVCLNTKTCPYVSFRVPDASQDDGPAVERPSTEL

| Structure (SMILES) | inhibition of COX-1 activity (rat COX-1; [4]) | inhibition of COX-2 activity (human COX-2 [1]) | inhibition of COX-2 activity (rat COX-2; [4]) | Kd (human COX-2 [2]) | Kd (human COX-1) | CD68-positive inflammatory cell infiltration in paw tissue [3] | expression of TNF-α in paw tissue [3] | IC50 (rat COX-1) | IC50 (rat COX-2) |
| --- | --- | --- | --- | --- | --- | --- | --- | --- | --- |
| CC1(C)Cc2c(-c3ccccc3)c(-c3ccc(Cl)cc3)c(CC(=O)NCC(=O)O)n2C1 [LFA-9, 2-[[2-[2-(4-chlorophenyl)-6,6-dimethyl-1-phenyl-5,7-dihydropyrrolizin-3-yl]acetyl]amino]acetic acid] | did not show inhibition | did not show inhibition | did not show inhibition | > 1000 µM | > 1000 µM | significantly decreased | significantly decreased | – | – |
| CC1(C)Cc2c(-c3ccccc3)c(-c3ccc(Cl)cc3)c(CC(=O)O)n2C1 [Licofelone, reference compound] | – | – | – | – | – | – | – | 1.81 µM | 3.26 µM |
